Reference: ChEMBL document CHEMBL3632578, “Identification of β-Lapachone Analogs as Novel MALT1 Inhibitors To Treat an Aggressive Subtype of Diffuse Large B-Cell Lymphoma” (J Med Chem, 2015)

Experiments:
[1] = molecular target: T1, Mucosa-associated lymphoid tissue lymphoma translocation protein 1 (Homo sapiens, UniProt Q9UDY8); assay: Inhibition of His-tagged human MALT1 (catalytic domain-339-719 aa) by fluorescence based assay using 25 uM Ac-LRSR-AMC as substrate
T1 sequence (Q9UDY8 whole entry): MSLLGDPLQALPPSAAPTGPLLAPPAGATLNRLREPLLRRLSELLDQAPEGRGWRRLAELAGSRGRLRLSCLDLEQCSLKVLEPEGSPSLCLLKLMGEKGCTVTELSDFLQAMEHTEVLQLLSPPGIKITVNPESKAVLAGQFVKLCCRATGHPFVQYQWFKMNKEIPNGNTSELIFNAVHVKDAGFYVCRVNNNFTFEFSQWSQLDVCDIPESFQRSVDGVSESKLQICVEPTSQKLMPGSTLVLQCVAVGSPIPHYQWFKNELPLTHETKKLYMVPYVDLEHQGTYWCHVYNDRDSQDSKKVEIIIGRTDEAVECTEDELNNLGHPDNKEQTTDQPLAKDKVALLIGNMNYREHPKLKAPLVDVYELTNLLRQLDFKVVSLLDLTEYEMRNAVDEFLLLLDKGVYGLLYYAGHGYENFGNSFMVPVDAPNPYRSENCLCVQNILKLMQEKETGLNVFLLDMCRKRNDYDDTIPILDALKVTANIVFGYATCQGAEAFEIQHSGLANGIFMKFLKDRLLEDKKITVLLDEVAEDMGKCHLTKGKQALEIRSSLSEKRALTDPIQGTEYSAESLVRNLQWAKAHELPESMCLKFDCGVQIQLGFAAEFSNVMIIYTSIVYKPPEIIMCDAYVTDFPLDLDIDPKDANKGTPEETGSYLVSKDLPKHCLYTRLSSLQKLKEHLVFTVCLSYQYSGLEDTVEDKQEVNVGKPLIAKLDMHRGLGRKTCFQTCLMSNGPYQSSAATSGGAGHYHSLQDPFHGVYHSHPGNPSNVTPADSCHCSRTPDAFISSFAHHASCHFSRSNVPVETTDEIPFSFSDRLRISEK

[2] = Antiproliferative activity against human OCI-LY3 cells after 48 hrs by MTT assay; assay type: functional, cell-based; conditions: OCI-Ly3, 48 h
[3] = molecular target: T1, Mucosa-associated lymphoid tissue lymphoma translocation protein 1; assay: Inhibition of MALT1 in human Jurkat cell lysate preincubated for 2 hrs followed by addition of 25 uM Ac-LRSR-AMC substrate for 3 hrs by fluorescence based assay; assay type: cell-free
Outline: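 MALT1 paracaspase activity in Jurkat cell lysate, read as fluorescence from AMC (7-amino-4-methylcoumarin) released when MALT1 cleaves the fluorogenic tetrapeptide Ac-LRSR-AMC. Inhibition is taken against an untreated control. IC50 is the mean of two independent experiments, each run in duplicate.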

[4] = molecular target: T2, Mucosa-associated lymphoid tissue lymphoma translocation protein 1 (Homo sapiens) (UniProt Q9UDY8); assay: Inhibition of MALT1 paracaspase activity in human OCI-LY3 cells assessed as decrease in cleaved CYLD level after 24 hrs by western blot analysis; assay type: cell-based
T2 sequence (whole entry): T1 sequence (Q9UDY8 whole entry)

HuT78 = assay: Antiproliferative activity against human HUT78 cells; assay type: functional, cell-based
[5] = Antiproliferative activity against human MJ cells; assay type: functional, cell-based
[6] = Antiproliferative activity against human SupT1 cells; assay type: functional, cell-based; conditions: SUP-T1
A549 = assay: Antiproliferative activity against human A549 cells; assay type: functional, cell-based
[7] = Antiproliferative activity against human NK92 cells; assay type: functional, cell-based

IC50 [1]	IC50 [3]	SMILES	IC50 [2]	further results
9.2 µM		CC1(C)CCC2=C(O1)c1ccc(Br)cc1C(=O)C2=O	4.1 µM	
	5.4 µM	O=C1C=C(NC2CCN(Cc3ccccc3)CC2)c2ccccc2C1=O		
3.3 µM		COCCOc1nc(-c2ccc(Cl)c(Cl)c2)n(-c2ccc(NC(=O)CCl)cc2)n1	2.6 µM	
	3 µM	CNC(=O)CNC1=CC(=O)C(=O)c2ccccc21	9.4 µM	
	21.9 µM	O=C1C=C(NCCN2CCOCC2)c2ccccc2C1=O		
	3.1 µM	O=C(CNC1=CC(=O)C(=O)c2ccccc21)NCCc1ccccc1		
	1.5 µM	O=C1C=C(NC2CCN(Cc3ccccc3)C2)c2ccccc2C1=O (stereo not drawn)	> 10 µM	
	7.8 µM	COCCNC1=CC(=O)C(=O)c2ccccc21	> 10 µM	
9.2 µM		COc1ccc2c(c1)C1=C(CCC(C)(C)O1)C(=O)C2=O	17 µM	
	1.6 µM	CN(C)CCNC1=CC(=O)C(=O)c2ccccc21		
1.5 µM		CC1(C)CCC2=C(O1)c1ccc(F)cc1C(=O)C2=O	3.3 µM	inhibition [4]: Dose-dependent effect
2.3 µM		COc1cc2c(cc1OC)C1=C(CCC(C)(C)O1)C(=O)C2=O	8.5 µM	
	14.9 µM	CC(C)(C)OC(=O)NCCNC1=CC(=O)C(=O)c2ccccc21		
	14.4 µM	O=C1C=C(NCCCN2CCCC2=O)c2ccccc2C1=O		
	4.1 µM	O=C1C=C(NCC(=O)N2CCCC2)c2ccccc2C1=O		
	2.5 µM	CN(C)C1=CC(=O)C(=O)c2ccccc21	> 10 µM	
	20.4 µM	CC(C)NC1=CC(=O)C(=O)c2ccccc21		
	11.9 µM	O=C1C=C(NCCCN2CCCC2)c2ccccc2C1=O		
1.6 µM		CC1(C)CCC2=C(O1)c1ccc(C#N)cc1C(=O)C2=O	1.5 µM	IC50 (HuT78): 12.3 µM; IC50 [5]: 16.7 µM; IC50 [6]: 5.6 µM; IC50 (A549): 5.7 µM; inhibition [4]: Dose-dependent effect; IC50 [7]: 17 µM
0.6 µM		COc1ccc2c(c1)C(=O)C(=O)C1=C2OC(C)(C)CC1	3.1 µM	
0.4 µM		CC1(C)CCC2=C(O1)c1ccc([N+](=O)[O-])cc1C(=O)C2=O	4.6 µM	
9.3 µM		CC1(C)CCC2=C(O1)c1cc(O)ccc1C(=O)C2=O		

SMILES	IC50 [1]	IC50 [3]	IC50 [2]	further results
O=C1C=C(NCCc2ccccc2)c2ccccc2C1=O		> 100 µM		
CC(C)=CCC1=C(O)C(=O)c2cc(Br)ccc2C1=O		> 10 µM		
CC1(C)CCC2=C(O1)c1ccccc1C(=O)C2=O [LAPACHONE]	1.2 µM	1.9 µM	4 µM	
COc1cc2c(cc1OC)C(=O)C1=C(CCC(C)(C)O1)C2=O		> 10 µM		
CC(C)=CCC1=C(O)C(=O)c2cc(F)ccc2C1=O		> 10 µM		
